The target of one assay is Cannabinoid receptor 1 (Homo sapiens, UniProt P21554). Nature of the assay: Displacement of [3H]CP55940 from human cannabinoid CB1 receptor expressed in CHO-K1 cells by liquid scintillation counting. In kind it is cell-based. For orientation: Displacement assays read how much labelled ligand stays bound in the presence of the test substance.
Assay [1] has as its target T1, Cannabinoid receptor 2 (Homo sapiens, UniProt P34972). Briefly: Displacement of [3H]CP55940 from human cannabinoid CB2 receptor expressed in CHO-K1 cells by liquid scintillation counting. The class given is cell-based.
Assay [2] has as its target T1, Cannabinoid receptor 2. Briefly: Partial agonist activity at human cannabinoid CB2 receptor expressed in CHO-K1 cells assessed as [S35]GTPgammaS binding by scintillation counting relative to vehicle treated control. In kind it is functional, cell-based. The method in brief:
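CB2 membranes held on ice with […] and 0.1 nM [35S]-GTPγS in buffer with 0.5% fatty-acid-free BSA. Reaction started by adding compound, vehicle or CP55940. GF/B filtration, washing in ice-cold 50 mM Tris-HCl pH 7.4 with 0.1% BSA, then scintillation counting. Specific binding is signal minus the excess-GTPγS residual. Results given as % of vehicle control. Three independent experiments in triplicate.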

Assay [3] addresses T1, Cannabinoid receptor 2. Briefly: Partial agonist activity at human cannabinoid CB2 receptor expressed in CHO-K1 cells assessed as [S35]GTPgammaS binding by scintillation counting. In kind it is functional, cell-based. The method in brief:
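CB2 membranes held on ice with […] and 0.1 nM [35S]-GTPγS in buffer with 0.5% fatty-acid-free BSA. GF/B filtration, washing in ice-cold 50 mM Tris-HCl pH 7.4 with 0.1% BSA, then scintillation counting. Specific binding is signal minus the excess-GTPγS residual. Three independent experiments in triplicate.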
(GTPγS is a poorly hydrolysed GTP analogue; its binding reports G protein activation.)

Bounds are passed on as bounds.

This note sets out measurements from ChEMBL document CHEMBL3351653, “One-pot heterogeneous synthesis of Δ(3)-tetrahydrocannabinol analogues and xanthenes showing differential binding to CB(1) and CB(2) receptors” (Eur J Med Chem, 2014).

Usually Ki stands for a measure of affinity in units of concentration, obtained from inhibition or displacement. A word on the Emax: it is the maximal effect, on the per cent scale that the assay sets. As usually defined, the EC50 is the concentration that produces a half-maximal response.

T1 sequence (P34972 whole entry): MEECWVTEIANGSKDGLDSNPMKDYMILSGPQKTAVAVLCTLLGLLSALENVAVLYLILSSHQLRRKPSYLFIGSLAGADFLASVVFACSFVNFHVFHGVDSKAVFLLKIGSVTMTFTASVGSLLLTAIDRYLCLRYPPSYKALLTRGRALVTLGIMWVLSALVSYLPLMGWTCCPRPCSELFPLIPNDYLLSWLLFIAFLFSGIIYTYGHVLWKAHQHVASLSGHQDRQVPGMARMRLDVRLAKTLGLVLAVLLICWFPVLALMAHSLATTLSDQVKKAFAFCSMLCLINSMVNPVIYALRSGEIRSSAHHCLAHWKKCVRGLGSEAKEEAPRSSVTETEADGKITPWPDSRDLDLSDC
Chain of Cannabinoid receptor 1 (P21554 whole entry): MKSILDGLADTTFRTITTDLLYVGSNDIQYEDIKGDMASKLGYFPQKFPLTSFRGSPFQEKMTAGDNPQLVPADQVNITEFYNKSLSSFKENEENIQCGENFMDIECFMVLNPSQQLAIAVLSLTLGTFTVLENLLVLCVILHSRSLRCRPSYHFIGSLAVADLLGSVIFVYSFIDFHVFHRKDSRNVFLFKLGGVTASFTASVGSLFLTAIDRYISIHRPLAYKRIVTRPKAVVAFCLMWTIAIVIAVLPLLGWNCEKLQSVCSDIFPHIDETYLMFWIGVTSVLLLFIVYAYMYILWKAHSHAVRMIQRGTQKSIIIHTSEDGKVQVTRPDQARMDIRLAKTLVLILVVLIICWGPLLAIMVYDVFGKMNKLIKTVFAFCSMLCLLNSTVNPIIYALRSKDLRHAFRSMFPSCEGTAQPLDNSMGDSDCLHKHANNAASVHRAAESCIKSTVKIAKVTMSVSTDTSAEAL

Turning to `CCc1cc2c(cc1O)OC1=C(CC[C@@H](C)C1)C2(C)C`, the inhibition constant Ki at Cannabinoid receptor 1 is above 10000 nM; at Cannabinoid receptor 2 [1], 510 nM.
Taken in the same sequence, the figures for `CCc1cc2c(cc1O)OC(C)(C)C1=C2C[C@H](C)CC1` were above 10000 nM and above 10000 nM.
Turning to `Cc1cc(O)c2c(c1)OC(C)(C)C1=C2C[C@H](C)CC1`, the Ki at Cannabinoid receptor 1 was found to be 1000 nM; on Cannabinoid receptor 2 [1], 660 nM.
In the case of `C[C@@H]1CCC2=C(C1)Oc1cc(O)ccc1C2(C)C`, the results for the inhibition constant Ki on Cannabinoid receptor 1 and on Cannabinoid receptor 2 [1] were above 10000 nM and 4200 nM, respectively.
For `CCCCCc1cc(O)c2c(c1)OC(C)(C)C1=C2C[C@@H](C)CC1`, on Cannabinoid receptor 2 [2], the maximal effect (Emax) worked out at 146%.
`Cc1cc(O)c2c(c1)OC1=C(CC[C@@H](C)C1)C2(C)C`: the Ki on Cannabinoid receptor 1 and at Cannabinoid receptor 2 [1] was above 10000 nM in each case.
Turning to `CCCCCc1cc(O)c2c(c1)OC(C)(C)C1=C2C[C@H](C)CC1`, at Cannabinoid receptor 2 [2], the Emax is 133%.
For the compound `C[C@@H]1CCC2=C(C1)c1ccc(O)cc1OC2(C)C`, the Ki on Cannabinoid receptor 1 and at Cannabinoid receptor 2 [1] was above 10000 nM throughout.
For the compound `CCCCCc1cc(O)c2c(c1)OC1=C(CC[C@@H](C)C1)C2(C)C`, the results for the Ki at Cannabinoid receptor 1 and on Cannabinoid receptor 2 [1] were 1100 nM and 470 nM, respectively. On Cannabinoid receptor 2 [3], the EC50 came out at 930 nM. The maximum response (Emax) on Cannabinoid receptor 2 [2] is 152%.
Turning to `CCCCCc1cc(O)c2c(c1)OC1=C(CC[C@H](C)C1)C2(C)C`, the Ki on Cannabinoid receptor 1 was 2100 nM; on Cannabinoid receptor 2 [1], 180 nM. At Cannabinoid receptor 2 [3], the EC50 was 820 nM. Also, the Emax on Cannabinoid receptor 2 [2] is 167%.
Turning to `Cc1c(O)ccc2c1OC1=C(CC[C@@H](C)C1)C2(C)C`, the figures for the Ki at Cannabinoid receptor 1 and at Cannabinoid receptor 2 [1] were above 10000 nM and 1000 nM, respectively.
The like results for `Cc1c(O)ccc2c1OC(C)(C)C1=C2C[C@H](C)CC1` were, in that order, above 10000 nM and above 10000 nM.
